Hits are enriched below; roughly 4% of the tested compounds scored in any of these assays.
ERa SRC1 inh: ER-alpha (human) coactivator binding inhibition; P03372; TR-FRET ER-alpha LBD / SRC-1 peptide, estradiol-bound; inhibition, % at 25.6 µM; 86,000 tested, 1.7% active; in the data active means inhibition above about 50%
ERb SRC1 inh: ER-beta (human) coactivator binding inhibition | TR-FRET ER-beta LBD / SRC1-Cy5 peptide binding; receptor agonist-loaded with 1 µM estradiol | inhibition, % at 25.6 µM | 86,000 tested, 1.3% active;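 active means compounds whose percent inhibition of the receptor-coactivator binding signal exceeds about 50% in the single-dose screen, limit read from the data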
FAK blocker: blocks human focal adhesion kinase activity; Q05397; biochemical FAK kinase activity assay; 97,000 tested, 0.84% active; inhibition, %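 (tested at 7 µM)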; in the data active means inhibition above about 19%
Target sequence (Q05397 whole entry, looked up): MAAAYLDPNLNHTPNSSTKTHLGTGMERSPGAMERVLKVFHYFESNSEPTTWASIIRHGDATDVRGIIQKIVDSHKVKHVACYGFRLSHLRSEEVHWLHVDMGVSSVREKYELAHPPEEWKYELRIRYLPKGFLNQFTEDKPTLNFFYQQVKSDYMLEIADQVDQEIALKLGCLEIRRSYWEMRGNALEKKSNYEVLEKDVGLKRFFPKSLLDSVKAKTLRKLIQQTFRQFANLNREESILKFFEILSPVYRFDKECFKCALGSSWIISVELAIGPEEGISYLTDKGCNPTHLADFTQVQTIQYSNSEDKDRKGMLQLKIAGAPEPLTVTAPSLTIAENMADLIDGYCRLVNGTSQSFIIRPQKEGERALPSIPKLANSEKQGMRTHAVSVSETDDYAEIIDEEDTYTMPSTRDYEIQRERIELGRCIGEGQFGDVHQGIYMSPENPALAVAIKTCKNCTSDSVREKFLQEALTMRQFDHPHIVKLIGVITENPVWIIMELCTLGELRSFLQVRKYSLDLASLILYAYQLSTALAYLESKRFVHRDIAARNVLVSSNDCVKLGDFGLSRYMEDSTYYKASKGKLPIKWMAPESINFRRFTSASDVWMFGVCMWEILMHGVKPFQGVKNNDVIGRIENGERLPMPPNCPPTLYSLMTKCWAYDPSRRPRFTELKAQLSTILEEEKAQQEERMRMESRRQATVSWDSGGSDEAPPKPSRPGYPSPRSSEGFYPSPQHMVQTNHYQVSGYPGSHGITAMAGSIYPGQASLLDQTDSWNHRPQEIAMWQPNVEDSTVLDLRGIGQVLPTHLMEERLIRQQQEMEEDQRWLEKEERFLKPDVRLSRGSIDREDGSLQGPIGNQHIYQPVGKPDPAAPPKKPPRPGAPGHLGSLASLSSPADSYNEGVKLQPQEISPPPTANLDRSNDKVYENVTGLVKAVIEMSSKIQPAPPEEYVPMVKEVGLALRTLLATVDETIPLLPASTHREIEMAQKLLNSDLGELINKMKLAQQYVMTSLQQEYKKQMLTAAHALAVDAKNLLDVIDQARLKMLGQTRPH
Smad3 FoxH1 inh: Smad3 (human) transcription factor binding inhibition; P84022; TR-FRET Smad3/Dy647-FoxH1 peptide binding, europium anti-His; inhibition, % at 25 µM; 88,000 tested, 0.29% active; AID 630;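 active means compounds that reduce the energy-transfer binding signal between the protein and its labelled peptide by more than half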
HIV Rev-RRE inh: HIV Rev-RRE protein-RNA interaction inhibition. Rev peptide-RRE RNA binding, FRET. inhibition, % at 8 µM. 97,000 tested, 0.79% active. AID 704;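 active means inhibition above the screen-wide mean plus 3 SD, cut at about 35% in these data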
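Test system: Cy5-tagged RRE RNA duplex with fluorescein-tagged Rev peptide; Probe or stimulus: labelled Rev peptide; Schedule: 5 min preincubation and 15 min binding, 25 °C; Signal: FRET fluorescence readout; Evaluation: % inhibition from 671/540 nm acceptor-to-donor ratio, scaled between controls; Control set: DMSO and neomycin B.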
ERa coact pot: enhances coactivator binding to human estrogen receptor alpha | P03372 | coactivator binding (% of control), % at 25.6 µM | AID 639 | 86,000 tested, 1.3% active | TR-FRET ERalpha-LBD/SRC-Cy5 coactivator binding, 2 h; 100 = basal binding, no effect; in the data active means activity above about 200%;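 further: binding measured in presence of low estradiol as agonist stimulus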
Each line names hits and unclear results; the compound was inactive in the other large screens; [ ] = dose if it differs, or a comment.

C=CCSc1nc(N)c(C#N)c(-c2ccccc2)c1C#N	ERa coact pot 238[fluorescence artefact?]
CCOc1ccc(C2=Nn3c(nnc3-c3ccccc3OC)SC2)cc1	none (no result: ERa SRC1 inh, ERb SRC1 inh, Smad3 FoxH1 inh, ERa coact pot)
COC(=O)C1=C(CSc2nc3c(cc2C#N)CN(C)CC3)OC(N)=C(C#N)C1c1ccccc1F (stereo not given)	HIV Rev-RRE inh 53.6
c1ccc2cc(NCNc3ccc4ccccc4c3)ccc2c1	none (no result: ERa SRC1 inh, ERb SRC1 inh, FAK blocker, HIV Rev-RRE inh, ERa coact pot)
O=C1c2cnc3nc(SCc4ccc(Cl)cc4)nn3c2CC2c3ccccc3CCN12 (stereo not given)	none (no result: ERa SRC1 inh, ERb SRC1 inh, Smad3 FoxH1 inh, ERa coact pot)
Cc1cc(C)n(-c2nc3c(c(=O)n(Cc4ccc(Cl)c(Cl)c4)c(=O)n3C)n2C)n1	ERa SRC1 inh 60.4[fluorescence artefact?]
COC(=O)C(NNc1ccccc1)(NC(=O)c1cccc(F)c1)C(F)(F)F (stereo not given)	none (no result: ERa SRC1 inh, ERb SRC1 inh, Smad3 FoxH1 inh, ERa coact pot)
COc1ccc2cc3cc(C(=O)NCc4ccco4)oc3nc2c1	none
CSCCOC(=O)c1[nH]c2c(c1C)C(=O)CC(c1ccco1)C2 (stereo not given)	ERa SRC1 inh 55.8, ERb SRC1 inh 50.2 (no result: FAK blocker, HIV Rev-RRE inh)
CCOC(=O)C1=C(N)n2c(s/c(=C\c3cccnc3)c2=O)=C(C(=O)OCC)C1c1cccnc1 (stereo not given)	none (no result: FAK blocker, HIV Rev-RRE inh)
Nc1ccc(S(=O)(=O)Nc2ccccn2)cc1	none (no result: FAK blocker, HIV Rev-RRE inh)
Cc1cccc(-c2nnc3n2N=C(c2ccc(Br)cc2)CS3)c1	ERa SRC1 inh 55.7[fluorescence artefact?], ERa coact pot 297.1 (no result: FAK blocker, HIV Rev-RRE inh)
O=C1Cn2c(nc3ccccc32)N1c1cccc(C(F)(F)F)c1	none
N#CC(C(=O)Nc1ccc(Cl)cc1)=C1Nc2ccccc2N1	ERa SRC1 inh 53.7
Cn1c(=O)c2c(nc(Oc3ccc4c(c3)OCO4)n2Cc2ccc(Br)cc2)n(C)c1=O	ERb SRC1 inh 52.5 (no result: FAK blocker, HIV Rev-RRE inh)
CCOC(=O)C1=C(CSc2nc3c(cc2C#N)CN(C)CC3)OC(N)=C(C#N)C1c1ccccc1 (stereo not given)	HIV Rev-RRE inh 57.4
CC(=O)c1ccc(NC2=C(N3CCOCC3)C(=O)c3ccccc3C2=O)cc1	none (no result: ERa SRC1 inh, ERb SRC1 inh, Smad3 FoxH1 inh, ERa coact pot)
CCOc1ccccc1C1C(C(=O)OC)=C(N)OC2=C1C(=O)CCC2 (stereo not given)	none (no result: FAK blocker, HIV Rev-RRE inh)
Cc1ccc(-n2c(C)nc3oc4ccccc4c(=O)c3c2=O)cc1	ERa SRC1 inh 91[fluorescence artefact?], ERb SRC1 inh 94[fluorescence artefact?]
O=c1c2c(nc3cc(-c4ccccc4)[nH]n13)CCC2	none
CCOC(=O)C1=C(CSc2nc3c(cc2C#N)CN(C)CC3)OC(N)=C(C#N)C1c1ccc(F)cc1 (stereo not given)	HIV Rev-RRE inh 56.8
Cc1cc(NC(=O)CSc2nnc(-c3ccc4c(c3)OCCO4)o2)no1	ERa coact pot 326.8[fluorescence artefact?]
N#Cc1ccsc1NC(=O)COc1ccc(-c2nnco2)cc1	ERa SRC1 inh 80[fluorescence artefact?] (no result: FAK blocker, HIV Rev-RRE inh)
COc1ccc2c(c1)c(=O)oc1cc(OCC(=O)NC3CC3)ccc12	none
CC1CCc2cccc3c2N1c1cc(C#N)c(C#N)cc1O3 (stereo not given)	HIV Rev-RRE inh 39.7
CCOc1ccc(-c2cc(CCCC(=O)NCc3ccco3)no2)cc1	ERa coact pot 204.1 (no result: FAK blocker, HIV Rev-RRE inh)
CC1(C)Cc2c(C#N)c(SCC(=O)c3ccccc3)nc(N3CCOCC3)c2CO1	ERa coact pot 246[fluorescence artefact?]
N#Cc1c(N)oc(-c2ccccc2)c1-c1ccccc1	none (no result: FAK blocker, HIV Rev-RRE inh)
CC(C)CC(=O)Nc1ccc(C(=O)COc2ccc(-c3nnco3)cc2)cc1	ERa SRC1 inh 70
NCC[C@H](N)C(=O)O	none (no result: ERa SRC1 inh, ERb SRC1 inh, FAK blocker, HIV Rev-RRE inh, ERa coact pot)
CCOc1ccc(NC(=O)C2CCCN(S(=O)(=O)c3cccc4nsnc34)C2)cc1 (stereo not given)	none
CC(=O)c1ccc(O)c(CN(C2CCCCC2)C2CCCCC2)c1O	none (no result: ERa SRC1 inh, ERb SRC1 inh, FAK blocker, HIV Rev-RRE inh, ERa coact pot)
O=[N+]([O-])c1cccnc1NCCNc1ncc(C(F)(F)F)cc1Cl	none (no result: ERa SRC1 inh, ERb SRC1 inh, Smad3 FoxH1 inh, ERa coact pot)
CCN(CC)C(=O)CN(C#N)c1nc(OC)nc(N(C)C)n1	none (no result: FAK blocker, HIV Rev-RRE inh)
COc1ccc(-c2cc3nc4c(c(=O)n3[nH]2)CCC4)cc1	ERa SRC1 inh 52.0[fluorescence artefact?]
O=C(NCc1ccco1)c1c2c(nc3ccccc13)CCC2	ERa SRC1 inh 93.3[fluorescence artefact?], ERb SRC1 inh 92.0[fluorescence artefact?] (no result: FAK blocker, HIV Rev-RRE inh)
CCOC(=O)c1[nH]c2c(c1C)C(=O)CC(c1ccco1)C2 (stereo not given)	ERa SRC1 inh 65.2, ERb SRC1 inh 55.9[fluorescence artefact?] (no result: FAK blocker, HIV Rev-RRE inh)
C/C(=N\O)c1cccc[n+]1Cc1ccccc1	none (no result: ERa SRC1 inh, ERb SRC1 inh, FAK blocker, HIV Rev-RRE inh, ERa coact pot)
Cc1ccc(S(=O)(=O)NCC(=O)OCC(=O)Nc2ncc(Cl)cc2Cl)cc1	ERa SRC1 inh 57[fluorescence artefact?]
CCOc1ccc(-c2cc(CCCC(=O)NCc3ccc(C)cc3)no2)cc1	none (no result: ERa SRC1 inh, ERb SRC1 inh, Smad3 FoxH1 inh, ERa coact pot)
COCCn1c(=N)c(C(=O)NCc2ccco2)cc2c(=O)n3ccccc3nc21	none (no result: FAK blocker, HIV Rev-RRE inh)
Cc1cc(-c2cc(C)c(O)c(C(C)(C)C)c2)cc(C(C)(C)C)c1O	Smad3 FoxH1 inh 63.4 (no result: ERa SRC1 inh, ERb SRC1 inh, FAK blocker, HIV Rev-RRE inh, ERa coact pot)
COc1ccc(N(CC(=O)NCc2ccco2)S(C)(=O)=O)cc1	ERb SRC1 inh 99.0[fluorescence artefact?]
O=C(c1cnccn1)N1CCc2ccccc21	ERa SRC1 inh 79.5[fluorescence artefact?], ERb SRC1 inh 97.0[fluorescence artefact?] (no result: FAK blocker, HIV Rev-RRE inh)
CC1Cc2ccccc2N1C(=O)CSc1nnc(Cc2ccccc2)n1CCc1ccccc1 (stereo not given)	none (no result: ERa SRC1 inh, ERb SRC1 inh, Smad3 FoxH1 inh, ERa coact pot)
Nc1c(C(=O)NCc2ccco2)sc2nc3c(cc12)C(=O)CCC3	ERa SRC1 inh 82.4[fluorescence artefact?], ERb SRC1 inh 85.1[fluorescence artefact?]
c1ccc(CNc2nc3ccccc3n3cnnc23)cc1	ERa coact pot 238.0[fluorescence artefact?]
Cn1c(C(=O)NCCCN2CCCCCC2)cc2c(=O)n(C)c3ccccc3c21	ERa SRC1 inh 53.3[fluorescence artefact?]
c1ccc(-c2csc3nnc(SCc4ccc5c(c4)OCCO5)n23)cc1	none (no result: ERa SRC1 inh, ERb SRC1 inh, Smad3 FoxH1 inh, ERa coact pot)
Cc1ccc(S(=O)(=O)c2cc3c(=O)n4ccccc4nc3n(CC3CCCO3)c2=N)cc1 (stereo not given)	none
COc1ccccc1NCCC(=O)OCC(=O)NCc1ccco1	ERa SRC1 inh 77.4[fluorescence artefact?], ERb SRC1 inh 61.3[fluorescence artefact?]
CC(C)CN(CC#N)CC(C)C	none (no result: ERa SRC1 inh, ERb SRC1 inh, FAK blocker, HIV Rev-RRE inh, ERa coact pot)

Assay outcomes: PubChem, several laboratories
